Activity calls are given as the source filed them. The rule behind the calls is not given here.
Columns and labels:
[1] = Cell cycle arrest in human SK-MEL-13 cells assessed as accumulation at G1 phase at 2 uM treated 1 hr and measured 10 hr post double hydroxyurea-synchrony release using propidium iodide staining by FACS analysis (reference value: 14 %); type: functional, cell-based
How it was run: (§1)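 SK-Mel-13 cells synchronized with 2 mM hydroxyurea, then treated with 2 μM CDK4 inhibitor or left untreated 1 h after release. Harvested at indicated times post-release, ethanol-fixed, propidium iodide/RNase stained, and DNA content read by FACS. Proportions of G1, S and G2/M cells derived with ModFit.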

HeLa [2] = assay: Effect on aurora B protein expression in human HeLa cells at 2 uM measured 14 hr post thymidine-synchrony release by immunoblot analysis; type: functional, cell-based
How it was run: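 Synchronized HeLa cells given 2 μM CDK4 inhibitor in early S phase and harvested at set times post-release. Lysed in supplemented NETN buffer on ice for 20 min. Lysates run on SDS-PAGE and immunoblotted for survivin, borealin and other chromosomal passenger proteins, with ECL detection. Cyclin D3 served as loading control.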

NCI-H460 [3] = assay: Toxicity in human H460a cells at 8 uM by MTT assay; type: cell-based; conditions: nci-h460, 8 µM
HeLa [4] = assay: Cell cycle arrest at G2 phase in human HeLa cells assessed as effect on cyclin A accumulation at 2 uM treated at early S phase measured after 6-14 hr post thymidine-synchrony release by immunoblot method; type: functional, cell-based
A2058 [5] = assay: Cell cycle arrest in human A2058 cells assessed as accumulation at G1 phase at 2 uM treated 1 hr and measured 12 hr post double hydroxyurea-synchrony release using propidium iodide staining by FACS analysis (reference value: 14 %); type: functional
[6] = Cell cycle arrest in human SK-MEL-13 cells assessed as effect on G2/M phase progression at 2 uM treated 6 hr post double hydroxyurea-synchrony release using propidium iodide staining by FACS analysis; type: functional, cell-based
[7] = Cell cycle arrest in human SK-MEL-13 cells assessed as accumulation at S phase at 2 uM treated 1 hr and measured 8 hr post double hydroxyurea-synchrony release using propidium iodide staining by FACS analysis (reference value: 74 %); type: functional, cell-based; how it was run: as §1
NCI-H460 [8] = assay: Antiproliferative activity against human H460a cells assessed as inhibition of S phase after 48 hrs by MTT assay; type: functional, cell-based; conditions: NCI-H460, 48 h
How it was run: (§2)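 Cells grown in DMEM with 3 mM HEPES and 10% Serum Supreme at 37 °C, 5% CO2. Proliferation read by MTT assay 48 h after drug addition; IC50 given as mean of two separate determinations, each in duplicate.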

[9] = biological target: Cyclin-dependent kinase 2/cyclin E1 (Homo sapiens, UniProt P24941); assay: Inhibition of human CDK2-GST-tagged cyclin E using his-tagged Rb as substrate after 30 mins by scintillation counting method; type: protein-complex assay
[10] = Cell cycle arrest in human SK-MEL-13 cells assessed as accumulation at S phase at 2 uM treated 1 hr and measured 12 hr post double hydroxyurea-synchrony release using propidium iodide staining by FACS analysis (reference value: 10 %); type: functional, cell-based; how it was run: as §1
HeLa [11] = assay: Induction of abberent mitosis in human HeLa cells assessed as lagging chromosomes at 2 uM treated 1 hr and measured 12 hr post thymidine-synchrony release by fluorescence microscopy
[12] = Cell cycle arrest in human SK-MEL-13 cells assessed as accumulation at S phase at 2 uM treated 1 hr and measured 10 hr post double hydroxyurea-synchrony release using propidium iodide staining by FACS analysis (reference value: 16 %); type: functional, cell-based; how it was run: as §1
COLO 205 = assay: Antiproliferative activity against human COLO205 cells assessed as inhibition of S phase after 48 hrs by MTT assay; type: functional, cell-based; conditions: COLO 205, 48 h; how it was run: as §2
HeLa [13] = assay: Induction of abberent mitosis in synchronized human HeLa cells expressing GFP-H2B assessed as micronuclei formation at 2 uM treated 1 hr and measured 12 hr post thymidine-synchrony release by time-lapse microscopy; type: functional, cell-based
A2058 [14] = assay: Cell cycle arrest in human A2058 cells assessed as accumulation at G1 phase at 2 uM treated 1 hr and measured 8 hr post double hydroxyurea-synchrony release using propidium iodide staining by FACS analysis; type: functional
HeLa [15] = assay: Cell cycle arrest at G2 phase in human HeLa cells assessed as delay in entry into mitosis at 2 uM treated 1 hr after double thymidine-synchrony release by MPM-2-based FACS analysis (reference value: 8 hrs); type: functional
A2058 [16] = assay: Cell cycle arrest in human A2058 cells assessed as accumulation at G2/M phase at 2 uM treated 1 hr and measured 8 hr post double hydroxyurea-synchrony release using propidium iodide staining by FACS analysis (reference value: 48 %); type: functional
HeLa [17] = assay: Cell cycle arrest in human HeLa cells assessed as delay in progression into mitosis at 2 uM measured after 8 to 20 hr post hydroxyurea-synchrony release by time-lapse microscopy; type: functional, cell-based
[18] = biological target: Tyrosine-protein kinase Blk (Homo sapiens) (UniProt P51451); assay: Inhibition of BLK at 1 uM
How it was run: (§3)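 Competition binding screen across a kinase panel with compound at 1 μM. Read-out is % competition. Kinases not hit at this concentration were scored '<50'. No Kd was determined for hits.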

[19] = biological target: Activated CDC42 kinase 1 (Homo sapiens) (UniProt Q07912); assay: Inhibition of ACK1 at 1 uM; how it was run: as §3
[20] = biological target: Serine/threonine-protein kinase PAK 6 (Homo sapiens) (UniProt Q9NQU5); assay: Inhibition of PAK6 at 1 uM
[21] = biological target: Mitogen-activated protein kinase kinase kinase kinase 5 (Homo sapiens) (UniProt Q9Y4K4); assay: Inhibition of MAP4K5 at 1 uM
[22] = biological target: Serine/threonine-protein kinase Nek2 (Homo sapiens) (UniProt P51955); assay: Inhibition of NEK2 at 1 uM
[23] = biological target: BMP-2-inducible protein kinase (Homo sapiens) (UniProt Q9NSY1); assay: Inhibition of BIKE at 1 uM; how it was run: as §3
[24] = biological target: Dual specificity protein kinase CLK4 (Homo sapiens) (UniProt Q9HAZ1); assay: Inhibition of CLK4 at 1 uM
[25] = biological target: Receptor-interacting serine/threonine-protein kinase 2 (Homo sapiens) (UniProt O43353); assay: Inhibition of RIPK2 at 1 uM
[26] = biological target: Mast/stem cell growth factor receptor Kit (Homo sapiens) (UniProt P10721); assay: Inhibition of KIT at 1 uM
[27] = biological target: Calcium/calmodulin-dependent protein kinase kinase 1 (Homo sapiens) (UniProt Q8N5S9); assay: Inhibition of CAMKK1 at 1 uM
[28] = biological target: Ribosomal protein S6 kinase alpha-3 (Homo sapiens) (UniProt P51812); assay: Inhibition of RPS6KA3 Kin.Dom.1 at 1 uM
[29] = biological target: Tyrosine-protein kinase Fes/Fps (Homo sapiens) (UniProt P07332); assay: Inhibition of FES at 1 uM
[30] = biological target: Ephrin type-B receptor 1 (Homo sapiens) (UniProt P54762); assay: Inhibition of EPHB1 at 1 uM
[31] = biological target: Vascular endothelial growth factor receptor 3 (Homo sapiens) (UniProt P35916); assay: Inhibition of FLT4 at 1 uM
[32] = biological target: Fibroblast growth factor receptor 2 (Homo sapiens) (UniProt P21802); assay: Inhibition of FGFR2 at 1 uM
Chain of Fibroblast growth factor receptor 2 (Homo sapiens) (P21802 22-821 limits assumed): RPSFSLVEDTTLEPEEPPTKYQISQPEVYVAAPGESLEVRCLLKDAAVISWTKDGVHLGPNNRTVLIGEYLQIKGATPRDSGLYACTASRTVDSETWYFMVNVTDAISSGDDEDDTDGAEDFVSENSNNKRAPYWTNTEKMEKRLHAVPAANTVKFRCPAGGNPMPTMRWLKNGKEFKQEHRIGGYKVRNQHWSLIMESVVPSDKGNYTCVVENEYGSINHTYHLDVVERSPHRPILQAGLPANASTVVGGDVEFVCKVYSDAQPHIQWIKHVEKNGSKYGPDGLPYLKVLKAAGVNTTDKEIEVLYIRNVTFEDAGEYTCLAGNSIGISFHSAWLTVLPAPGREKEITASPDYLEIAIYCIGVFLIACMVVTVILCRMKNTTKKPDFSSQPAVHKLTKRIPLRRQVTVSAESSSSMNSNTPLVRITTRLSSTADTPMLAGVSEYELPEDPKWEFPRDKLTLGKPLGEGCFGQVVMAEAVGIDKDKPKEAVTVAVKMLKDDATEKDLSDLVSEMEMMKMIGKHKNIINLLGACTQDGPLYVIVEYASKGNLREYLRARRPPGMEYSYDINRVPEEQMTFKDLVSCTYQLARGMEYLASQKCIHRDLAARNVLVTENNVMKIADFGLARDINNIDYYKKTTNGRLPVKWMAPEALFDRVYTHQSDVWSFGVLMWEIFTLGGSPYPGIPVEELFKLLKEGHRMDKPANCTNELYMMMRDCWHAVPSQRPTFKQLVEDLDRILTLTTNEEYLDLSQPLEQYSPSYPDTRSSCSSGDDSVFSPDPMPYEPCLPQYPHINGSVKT

Chain of Ribosomal protein S6 kinase alpha-3 (Homo sapiens) (P51812 whole entry): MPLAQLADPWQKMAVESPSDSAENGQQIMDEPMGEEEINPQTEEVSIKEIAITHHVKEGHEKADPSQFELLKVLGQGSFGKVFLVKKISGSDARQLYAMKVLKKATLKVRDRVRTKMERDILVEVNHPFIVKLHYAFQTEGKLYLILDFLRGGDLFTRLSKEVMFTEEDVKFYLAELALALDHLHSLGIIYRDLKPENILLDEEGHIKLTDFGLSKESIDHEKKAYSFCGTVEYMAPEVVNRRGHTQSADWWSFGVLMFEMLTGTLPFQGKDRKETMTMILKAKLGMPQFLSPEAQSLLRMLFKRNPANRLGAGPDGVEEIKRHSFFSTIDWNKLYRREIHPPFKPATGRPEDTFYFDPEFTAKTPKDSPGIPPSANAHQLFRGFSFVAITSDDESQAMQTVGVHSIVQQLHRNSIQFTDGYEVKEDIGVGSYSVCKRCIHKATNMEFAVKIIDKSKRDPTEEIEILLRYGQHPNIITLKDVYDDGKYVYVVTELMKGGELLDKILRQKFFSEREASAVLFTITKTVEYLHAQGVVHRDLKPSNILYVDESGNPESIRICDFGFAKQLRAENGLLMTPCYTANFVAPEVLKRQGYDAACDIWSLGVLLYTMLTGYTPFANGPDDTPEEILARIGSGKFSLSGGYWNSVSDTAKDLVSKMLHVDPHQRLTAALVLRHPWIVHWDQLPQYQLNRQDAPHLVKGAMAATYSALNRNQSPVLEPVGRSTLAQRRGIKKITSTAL
Chain of Ephrin type-B receptor 1 (Homo sapiens) (P54762 whole entry): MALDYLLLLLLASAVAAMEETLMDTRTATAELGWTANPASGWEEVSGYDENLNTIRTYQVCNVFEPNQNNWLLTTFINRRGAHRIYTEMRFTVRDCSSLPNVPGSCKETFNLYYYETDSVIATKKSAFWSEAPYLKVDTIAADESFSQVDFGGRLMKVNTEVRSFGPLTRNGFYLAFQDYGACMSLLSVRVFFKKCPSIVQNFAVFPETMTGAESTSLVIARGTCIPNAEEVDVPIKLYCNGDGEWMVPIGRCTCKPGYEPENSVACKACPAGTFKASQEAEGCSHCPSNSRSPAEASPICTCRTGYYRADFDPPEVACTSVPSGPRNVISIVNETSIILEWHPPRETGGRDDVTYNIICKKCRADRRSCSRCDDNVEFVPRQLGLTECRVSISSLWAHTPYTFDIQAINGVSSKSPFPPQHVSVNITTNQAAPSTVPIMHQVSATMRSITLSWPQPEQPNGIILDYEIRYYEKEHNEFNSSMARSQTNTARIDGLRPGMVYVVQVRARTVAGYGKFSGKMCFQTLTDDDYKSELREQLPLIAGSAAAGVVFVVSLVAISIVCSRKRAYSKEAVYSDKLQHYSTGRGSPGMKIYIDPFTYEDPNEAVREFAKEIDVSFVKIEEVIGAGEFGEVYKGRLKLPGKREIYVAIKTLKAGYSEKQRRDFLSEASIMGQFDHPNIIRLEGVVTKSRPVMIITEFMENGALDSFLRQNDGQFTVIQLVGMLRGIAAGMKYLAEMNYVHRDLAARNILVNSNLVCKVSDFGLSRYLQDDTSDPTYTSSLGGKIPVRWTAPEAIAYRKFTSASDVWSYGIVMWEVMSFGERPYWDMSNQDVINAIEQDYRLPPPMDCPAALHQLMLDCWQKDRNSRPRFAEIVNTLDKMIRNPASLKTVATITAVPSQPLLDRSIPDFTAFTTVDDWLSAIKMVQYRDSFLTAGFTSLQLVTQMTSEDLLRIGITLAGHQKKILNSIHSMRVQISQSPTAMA
Chain of Mast/stem cell growth factor receptor Kit (Homo sapiens) (P10721 whole entry): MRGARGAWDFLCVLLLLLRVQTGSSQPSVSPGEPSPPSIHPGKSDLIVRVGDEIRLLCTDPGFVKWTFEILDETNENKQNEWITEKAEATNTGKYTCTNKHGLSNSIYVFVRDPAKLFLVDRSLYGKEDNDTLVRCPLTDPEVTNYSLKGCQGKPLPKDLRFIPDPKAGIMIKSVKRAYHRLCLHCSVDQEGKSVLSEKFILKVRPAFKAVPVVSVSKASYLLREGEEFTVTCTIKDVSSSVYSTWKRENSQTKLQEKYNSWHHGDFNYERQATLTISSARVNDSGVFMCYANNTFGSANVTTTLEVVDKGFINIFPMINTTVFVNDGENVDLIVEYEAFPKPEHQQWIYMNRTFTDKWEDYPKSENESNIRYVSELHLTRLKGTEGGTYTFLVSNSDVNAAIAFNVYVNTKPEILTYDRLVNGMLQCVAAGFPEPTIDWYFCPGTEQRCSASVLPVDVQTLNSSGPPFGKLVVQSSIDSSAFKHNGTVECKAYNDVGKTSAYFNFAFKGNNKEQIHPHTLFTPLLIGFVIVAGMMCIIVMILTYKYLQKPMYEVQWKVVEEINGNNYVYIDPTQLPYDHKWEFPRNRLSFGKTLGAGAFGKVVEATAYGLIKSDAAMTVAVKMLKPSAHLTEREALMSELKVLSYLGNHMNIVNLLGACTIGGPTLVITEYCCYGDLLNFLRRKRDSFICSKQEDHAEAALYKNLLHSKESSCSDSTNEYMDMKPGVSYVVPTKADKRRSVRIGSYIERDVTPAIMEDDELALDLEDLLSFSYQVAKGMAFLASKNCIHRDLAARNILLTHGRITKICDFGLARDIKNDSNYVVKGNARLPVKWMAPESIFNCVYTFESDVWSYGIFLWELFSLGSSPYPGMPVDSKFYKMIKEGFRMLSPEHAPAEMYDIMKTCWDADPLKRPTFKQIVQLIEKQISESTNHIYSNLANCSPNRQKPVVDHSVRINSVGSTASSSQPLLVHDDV
Chain of Dual specificity protein kinase CLK4 (Homo sapiens) (Q9HAZ1 whole entry, looked up): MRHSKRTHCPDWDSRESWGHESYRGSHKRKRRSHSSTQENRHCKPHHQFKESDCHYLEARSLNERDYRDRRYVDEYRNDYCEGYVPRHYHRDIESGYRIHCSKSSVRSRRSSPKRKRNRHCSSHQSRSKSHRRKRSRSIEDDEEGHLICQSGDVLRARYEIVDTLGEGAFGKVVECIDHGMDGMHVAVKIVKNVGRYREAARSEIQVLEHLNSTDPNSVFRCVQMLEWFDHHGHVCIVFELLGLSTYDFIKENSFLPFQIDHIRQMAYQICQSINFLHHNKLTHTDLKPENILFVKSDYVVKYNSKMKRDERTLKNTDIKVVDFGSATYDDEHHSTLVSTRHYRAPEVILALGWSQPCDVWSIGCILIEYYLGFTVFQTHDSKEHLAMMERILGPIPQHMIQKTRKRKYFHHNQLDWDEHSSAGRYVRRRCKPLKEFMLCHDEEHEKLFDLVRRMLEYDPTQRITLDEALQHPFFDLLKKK
Chain of Tyrosine-protein kinase Fes/Fps (Homo sapiens) (P07332 whole entry): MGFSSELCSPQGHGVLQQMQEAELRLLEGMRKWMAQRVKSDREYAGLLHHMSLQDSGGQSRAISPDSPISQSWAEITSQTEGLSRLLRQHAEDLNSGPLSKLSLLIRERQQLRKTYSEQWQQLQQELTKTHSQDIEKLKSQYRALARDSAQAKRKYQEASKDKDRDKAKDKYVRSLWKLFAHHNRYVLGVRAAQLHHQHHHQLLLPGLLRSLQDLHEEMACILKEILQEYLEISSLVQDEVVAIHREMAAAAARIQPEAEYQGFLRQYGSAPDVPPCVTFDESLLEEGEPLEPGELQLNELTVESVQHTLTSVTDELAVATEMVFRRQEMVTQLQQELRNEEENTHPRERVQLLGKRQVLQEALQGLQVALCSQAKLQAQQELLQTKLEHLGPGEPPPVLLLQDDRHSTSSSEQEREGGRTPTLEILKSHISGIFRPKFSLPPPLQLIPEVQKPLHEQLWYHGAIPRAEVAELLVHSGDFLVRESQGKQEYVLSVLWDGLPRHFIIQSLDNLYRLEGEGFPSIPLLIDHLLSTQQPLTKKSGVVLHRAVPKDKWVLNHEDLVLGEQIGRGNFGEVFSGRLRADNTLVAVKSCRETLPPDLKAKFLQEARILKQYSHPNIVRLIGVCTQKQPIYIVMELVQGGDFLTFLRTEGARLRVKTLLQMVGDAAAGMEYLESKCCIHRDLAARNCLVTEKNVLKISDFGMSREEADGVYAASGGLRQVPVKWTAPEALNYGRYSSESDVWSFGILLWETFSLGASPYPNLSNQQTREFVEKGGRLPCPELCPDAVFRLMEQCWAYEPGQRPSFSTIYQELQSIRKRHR

IC50 (NCI-H460 [8]) [µM]	IC50 [9] [µM]	IC50 (COLO 205) [nM]	Compound	Activity [1] [%]	Activity (HeLa [2])	Activity (NCI-H460 [3])	Activity (HeLa [4])	Activity (A2058 [5]) [%]	Activity [6]	Activity [7] [%]	Activity [10] [%]	Activity (HeLa [11]) [%]	Activity [12] [%]	Activity (HeLa [13])	Activity (A2058 [14]) [%]	Time (HeLa [15]) [h]	Activity (A2058 [16]) [%]	Activity (HeLa [17])	also measured
1.14	4.14	560	COc1cccc(C(=O)c2sc(Nc3ccc(N4CCN(C(C)C)CC4)cc3)nc2N)c1	11	inactive	Toxic	inactive	0	inactive	18	10	40	14	Active	8	12	69	Active	–
8.12	2.36	2040	CN1CCN(c2ccc(Nc3nc(N)c(C(=O)c4ccc5c(c4)OCCO5)s3)cc2)CC1	11	inactive	Toxic	inactive	0	inactive	18	10	40	14	Active	8	12	69	Active	inhibition [18]: < 50%; inhibition [19]: < 50%; inhibition [20]: < 50%; inhibition [21]: < 50%; inhibition [22]: < 50%; inhibition [23]: < 50%; inhibition [24]: 97%; inhibition [25]: < 50%; inhibition [26]: < 50%; inhibition [27]: < 50%; inhibition [28]: < 50%; inhibition [29]: < 50%; inhibition [30]: < 50%; inhibition [31]: < 50%; inhibition [32]: < 50%
